Experimental data from ChEMBL document CHEMBL1157665, “Novel 4-thiazolidinone derivatives as potential antifungal and antibacterial drugs” (2010).
Converted amounts (≈) assume the structure as drawn.

What was measured:
Aspergillus niger [1] = assay: Antifungal activity against Aspergillus niger ATCC 6275 after 72 hrs by serial sub-cultivation method; assay type: functional; settings: ATCC 6275, 72 h
How it was run: (§1)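 MFC was found by serial sub-cultivation of 2 µl into plates holding 100 µl broth per well, then incubation 72 h at 28 °C. MFC is the lowest concentration with no visible growth, taken as 99.5% killing of the original inoculum. Spore inocula came from malt agar cultures washed with 0.85% saline and 0.1% Tween 80.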

Aspergillus versicolor [2] = assay: Antifungal activity against Aspergillus versicolor ATCC 11730 after 72 hrs by serial dilution method; assay type: functional; settings: ATCC 11730, 72 h
How it was run: (§2)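 Fungi were kept on malt agar at 4 °C and sub-cultured monthly. Spores were washed off the agar with sterile 0.85% saline containing 0.1% Tween 80 (v/v). Modified microdilution in 96-well plates. MIC is the lowest concentration with no visible growth under the binocular microscope. Inoculum checked on malt agar for contamination and validity.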

Aspergillus versicolor [3] = assay: Antifungal activity against Aspergillus versicolor ATCC 11730 after 72 hrs by serial sub-cultivation method; assay type: functional; settings: ATCC 11730, 72 h; how it was run: as §1
Aspergillus flavus [4] = assay: Antifungal activity against Aspergillus flavus ATCC 9643 after 72 hrs by serial dilution method; assay type: functional; settings: ATCC 9643, 72 h; how it was run: as §2
Aspergillus flavus [5] = assay: Antifungal activity against Aspergillus flavus ATCC 9643 after 72 hrs by serial sub-cultivation method; assay type: functional; settings: ATCC 9643, 72 h; how it was run: as §1
Fulvia fulva [6] = assay: Antifungal activity against Fulvia fulva TK 5318 after 72 hrs by serial dilution method; assay type: functional; settings: TK 5318, 72 h; how it was run: as §2
Fulvia fulva [7] = assay: Antifungal activity against Fulvia fulva TK 5318 after 72 hrs by serial sub-cultivation method; assay type: functional; settings: TK 5318, 72 h; how it was run: as §1
Bacillus cereus [8] = assay: Antibacterial activity against Bacillus cereus clinical isolate after 24 hrs; assay type: functional
How it was run: (§3)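 Broth microdilution MIC in 96-well plates. Compounds in LB broth with bacterial inoculum of 1.0 × 10^4 cfu per well, from suspensions adjusted with sterile saline to 1.0 × 10⁵ CFU/ml. Incubated 24 h at […] as printed. MIC taken as the lowest concentration with no visible growth under the binocular microscope. OD at 655 nm also read against blank. Streptomycin and ampicillin as positive controls. Duplicate, repeated three times.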

Bacillus cereus [9] = assay: Antibacterial activity against Bacillus cereus clinical isolate after 72 hrs by serial sub-cultivation method; assay type: functional
How it was run: (§4)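 MBC was found by serial sub-cultivation of 2 µl from the MIC wells into plates holding 100 µl broth per well, then incubation for 72 h. MBC is the lowest concentration with no visible growth, i.e. 99.5% killing of the original inoculum. Bacterial inoculum was 1.0 × 10^4 cfu per well in LB broth. Duplicate, repeated three times.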

Micrococcus flavus [10] = assay: Antibacterial activity against Micrococcus flavus ATCC 10240 after 24 hrs; assay type: functional; settings: ATCC 10240, 24 h; how it was run: as §3
Micrococcus flavus [11] = assay: Antibacterial activity against Micrococcus flavus ATCC 10240 after 72 hrs by serial sub-cultivation method; assay type: functional; settings: ATCC 10240, 72 h; how it was run: as §4
Staphylococcus aureus [12] = assay: Antibacterial activity against Staphylococcus aureus ATCC 6538 after 24 hrs; assay type: functional; settings: ATCC 6538, 24 h; how it was run: as §3
Staphylococcus aureus [13] = assay: Antibacterial activity against Staphylococcus aureus ATCC 6538 after 72 hrs by serial sub-cultivation method; assay type: functional; settings: ATCC 6538, 72 h; how it was run: as §4
Escherichia coli [14] = assay: Antibacterial activity against Escherichia coli ATCC 35210 after 24 hrs; assay type: functional; settings: ATCC 35210, 24 h; how it was run: as §3
Escherichia coli [15] = assay: Antibacterial activity against Escherichia coli ATCC 35210 after 72 hrs by serial sub-cultivation method; assay type: functional; settings: ATCC 35210, 72 h; how it was run: as §4
Pseudomonas aeruginosa [16] = assay: Antibacterial activity against Pseudomonas aeruginosa ATCC 27853 after 24 hrs; assay type: functional; settings: ATCC 27853, 24 h; how it was run: as §3
Pseudomonas aeruginosa [17] = assay: Antibacterial activity against Pseudomonas aeruginosa ATCC 27853 after 72 hrs by serial sub-cultivation method; assay type: functional; settings: ATCC 27853, 72 h; how it was run: as §4
Proteus mirabilis [18] = assay: Antibacterial activity against Proteus mirabilis after 24 hrs; assay type: functional; how it was run: as §3
Proteus mirabilis [19] = assay: Antibacterial activity against Proteus mirabilis after 72 hrs by serial sub-cultivation method; assay type: functional; how it was run: as §4
Salmonella typhimurium [20] = assay: Antibacterial activity against Salmonella Typhimurium ATCC 13311 after 24 hrs; assay type: functional, Salmonella enterica subsp. enterica serovar Typhimurium; settings: Salmonella enterica, ATCC 13311, 24 h; how it was run: as §3
Salmonella typhimurium [21] = assay: Antibacterial activity against Salmonella Typhimurium ATCC 13311 after 72 hrs by serial sub-cultivation method; assay type: functional, Salmonella enterica subsp. enterica serovar Typhimurium; settings: Salmonella enterica, ATCC 13311, 72 h; how it was run: as §4
Listeria monocytogenes [22] = assay: Antibacterial activity against Listeria monocytogenes NCTC 7973 after 24 hrs; assay type: functional; settings: NCTC 7973, 24 h; how it was run: as §3
Listeria monocytogenes [23] = assay: Antibacterial activity against Listeria monocytogenes NCTC 7973 after 72 hrs by serial sub-cultivation method; assay type: functional; settings: NCTC 7973, 72 h; how it was run: as §4
Talaromyces funiculosus [24] = assay: Antifungal activity against Penicillium funiculosum ATCC 36839 after 72 hrs by serial dilution method; assay type: functional; settings: ATCC 36839, 72 h; how it was run: as §2
Talaromyces funiculosus [25] = assay: Antifungal activity against Penicillium funiculosum ATCC 36839 after 72 hrs by serial sub-cultivation method; assay type: functional; settings: ATCC 36839, 72 h; how it was run: as §1
Penicillium ochrochloron [26] = assay: Antifungal activity against Penicillium ochrochloron ATCC 9112 after 72 hrs by serial dilution method; assay type: functional; settings: ATCC 9112, 72 h; how it was run: as §2
Penicillium ochrochloron [27] = assay: Antifungal activity against Penicillium ochrochloron ATCC 9112 after 72 hrs by serial sub-cultivation method; assay type: functional; settings: ATCC 9112, 72 h; how it was run: as §1
Trichoderma viride [28] = assay: Antifungal activity against Trichoderma viride IAM 5061 after 72 hrs by serial dilution method; assay type: functional; settings: IAM 5061, 72 h; how it was run: as §2
Trichoderma viride [29] = assay: Antifungal activity against Trichoderma viride IAM 5061 after 72 hrs by serial sub-cultivation method; assay type: functional; settings: IAM 5061, 72 h; how it was run: as §1
Aspergillus niger [30] = assay: Antifungal activity against Aspergillus niger ATCC 6275 after 72 hrs by serial dilution method; assay type: functional; settings: ATCC 6275, 72 h; how it was run: as §2
Aspergillus fumigatus [31] = assay: Antifungal activity against Aspergillus fumigatus plant isolate after 72 hrs by serial dilution method
Aspergillus fumigatus [32] = assay: Antifungal activity against Aspergillus fumigatus plant isolate after 72 hrs by serial sub-cultivation method

Q: How did the MFC (Aspergillus niger [1]) turn out when `O=C1N/C(=N/c2nc(C34CC5CC(CC(C5)C3)C4)cs2)S/C1=C\c1ccc(O)cc1` was run?
A: 22.9 µM (≈ 10 µg/mL)

Q: And the MIC (Aspergillus versicolor [2])?
A: 17.2 µM (≈ 7.53 µg/mL)

Q: What about the MFC (Aspergillus versicolor [3]) of the same compound?
A: 22.9 µM (≈ 10 µg/mL)

Q: And the MIC (Aspergillus flavus [4])?
A: 11.5 µM (≈ 5.03 µg/mL)

Q: What about the MFC (Aspergillus flavus [5]) of the same compound?
A: 22.9 µM (≈ 10 µg/mL)

Q: And the MIC (Fulvia fulva [6])?
A: 11.5 µM (≈ 5.03 µg/mL)

Q: What about the MFC (Fulvia fulva [7]) of the same compound?
A: 22.9 µM (≈ 10 µg/mL)

Q: And the MIC (Bacillus cereus [8])?
A: 17.2 µM (≈ 7.53 µg/mL)

Q: And the MBC (Bacillus cereus [9])?
A: 22.9 µM (≈ 10 µg/mL)

Q: And the MIC (Micrococcus flavus [10])?
A: 22.9 µM (≈ 10 µg/mL)

Q: And the MBC (Micrococcus flavus [11])?
A: 45.8 µM (≈ 20 µg/mL)

Q: And the MIC (Staphylococcus aureus [12])?
A: 17.2 µM (≈ 7.53 µg/mL)

Q: And the MBC (Staphylococcus aureus [13])?
A: 45.8 µM (≈ 20 µg/mL)

Q: What about the MIC (Escherichia coli [14]) of the same compound?
A: 22.9 µM (≈ 10 µg/mL)

Q: And the MBC (Escherichia coli [15])?
A: 45.8 µM (≈ 20 µg/mL)

Q: What about the MIC (Pseudomonas aeruginosa [16]) of the same compound?
A: 22.9 µM (≈ 10 µg/mL)

Q: And the MBC (Pseudomonas aeruginosa [17])?
A: 45.8 µM (≈ 20 µg/mL)

Q: And the MIC (Proteus mirabilis [18])?
A: 45.8 µM (≈ 20 µg/mL)

Q: And the MBC (Proteus mirabilis [19])?
A: 68.7 µM (≈ 30.1 µg/mL)

Q: What about the MIC (Salmonella typhimurium [20]) of the same compound?
A: 11.5 µM (≈ 5.03 µg/mL)

Q: And the MBC (Salmonella typhimurium [21])?
A: 17.2 µM (≈ 7.53 µg/mL)

Q: And the MIC (Listeria monocytogenes [22])?
A: 22.9 µM (≈ 10 µg/mL)

Q: And the MBC (Listeria monocytogenes [23])?
A: 45.8 µM (≈ 20 µg/mL)

Q: And the MIC (Talaromyces funiculosus [24])?
A: 17.2 µM (≈ 7.53 µg/mL)

Q: And the MFC (Talaromyces funiculosus [25])?
A: 22.9 µM (≈ 10 µg/mL)

Q: What about the MIC (Penicillium ochrochloron [26]) of the same compound?
A: 17.2 µM (≈ 7.53 µg/mL)

Q: And the MFC (Penicillium ochrochloron [27])?
A: 22.9 µM (≈ 10 µg/mL)

Q: And the MIC (Trichoderma viride [28])?
A: 11.5 µM (≈ 5.03 µg/mL)

Q: What about the MFC (Trichoderma viride [29]) of the same compound?
A: 22.9 µM (≈ 10 µg/mL)

Q: What about the MIC (Aspergillus niger [30]) of the same compound?
A: 11.5 µM (≈ 5.03 µg/mL)

Q: What about the MIC (Aspergillus fumigatus [31]) of the same compound?
A: 11.5 µM (≈ 5.03 µg/mL)

Q: And the MFC (Aspergillus fumigatus [32])?
A: 22.9 µM (≈ 10 µg/mL)
